# In the library only some 1.1% were active in any assay of this set; here they are far more common.
# CAL PDZ FP-1: inhibitors of human CAL PDZ peptide binding. Q9HD26. purified CAL PDZ, TMR-peptide fluorescence polarization, 1 h. inhibition, % at 20 µM. hit rate 0.02% among 330,000;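 active = highest replicate inhibition of at least 40%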
#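 material = purified tagged CAL PDZ domain construct (CerCALP) | compound dosing = 20 µM, one dose | times = 1 h at RT | measured by = fluorescence polarization from S- and P-plane intensities, G-factor corrected | read-out = inhibition from polarization loss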
# PglD DTNB: blocks C. jejuni PglD acetyltransferase activity; purified PglD enzyme, DTNB colorimetric CoA detection; inhibition, % at 12.5 µM; hit rate 0.098% among 360,000; AID 602405; in the data active = inhibition above about 16%, passing the limit was not always enough
# Cneo AK release: causes C. neoformans cell lysis; adenylate kinase release luminescence, 4 h; normalised: neutral wells 0, clomiphene wells 100; lysis activity, % at 15 µM; hit rate 0.2% among 360,000; AID 651654;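 active = mean lysis activity across replicates of at least 80%, whatever share of replicates individually reach that level; inactive = mean lysis activity below 80%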
#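 Schedule: static 4 h at 37 °C with compound, 1 h detection; system: C. neoformans cells; benchmarks: Clomiphene as positive control; buffer or medium: fresh YPD medium; measure: luminescence rise reflecting yeast cell lysis; measured by: luminescent adenylate kinase detection reagent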
# CAL PDZ FP-2: inhibitors of human CAL PDZ peptide binding | inhibition, % at 24.9 µM | hit rate 0.92% among 300,000 | purified CAL PDZ, TMR-peptide fluorescence polarization, 1 h | AID 602252 | Q9HD26;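 active = mean inhibition of at least 30% with at least half of replicates also reaching 30%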
# miR-122 sensor: blocks miR-122 activity in Huh7 sensor cells. Huh7 miR-122 Renilla luciferase sensor, 48 h; neutral wells = 0, positive control = 100. hit rate 0.3% among 340,000. activation (reporter increase), % at 12.5 µM;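 active = mean replicate activation score at least 90 and every replicate individually at or above 90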;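 note: higher luciferase means less miR-122 activity so hits act as miR-122 inhibitors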
# Hits are given with their value; – = inactive; ? = inconclusive; · = no result shown; + = active, no number; [ ] = remark or other dose.
SMILES,CAL PDZ FP-1,PglD DTNB,Cneo AK release,CAL PDZ FP-2,miR-122 sensor
CCNC(=O)C[C@H]1CC[C@@H]2[C@H](COC[C@@H](O)CN2C(=O)Nc2ccc3c(c2)OCO3)O1,·,–,–,·,–
Cc1ccc(SCC(=O)Nc2ccc3c(c2)C(=O)N(C)C3=O)cc1,–,–,–,179,–
COc1cc2c(c(OC)c1OC)-c1ccc(N(C)CC(OC)OC)c(=O)cc1[C@@H](NC(C)=O)CC2,–,·,·,–,·
O=C(O)c1ccccc1NS(=O)(=O)c1cccc(-n2sc3ccccc3c2=O)c1,–,–,–,34,–
COc1ccc(C2(C)NC(=O)N(CC(=O)c3cc(C)n(C4CC4)c3C)C2=O)cc1OC (stereo unspecified),–,–,–,54,–
C[C@@H]1CN([C@H](C)CO)C(=O)c2cc(NC(=O)Nc3cccc4ccccc34)ccc2O[C@H]1CN(C)Cc1ccc(C(=O)Nc2ccccc2N)cc1,·,–,–,·,–
CC(=O)c1ccc(N2CCN(S(=O)(=O)c3ccc4c(c3)CC(C)N4C(=O)C3CC3)CC2)cc1 (stereo unspecified),–,–,–,72,–
CCOc1cc(C)c(Cl)cc1S(=O)(=O)NC1CC(C)(C)NC(C)(C)C1,–,·,·,–,181
C[C@H]1CN([C@@H](C)CO)C(=O)c2cccc(N(C)C)c2O[C@H]1CN(C)S(C)(=O)=O,·,–,–,·,–
O=S(=O)(CC(O)COc1ccccc1Cl)c1ccccc1 (stereo unspecified),–,–,–,·,–
COc1ccccc1NS(=O)(=O)c1cc(NC(=O)Nc2ccc(Cl)cc2Cl)ccc1N1CCCCC1,–,–,–,–,?
COc1cc(NC(=O)CCCl)cc(-n2cnnn2)c1,–,·,·,–,·
NCC1CC2c3ccccc3C1c1ccccc12 (stereo unspecified),·,–,–,92,–
COc1ccccc1OCC(=O)N1CCCC(Nc2ccc(F)c(F)c2)C1 (stereo unspecified),–,–,–,+,–
C/C(=N\OC(=O)c1cccc(C)c1)c1sc(-c2ccccc2)nc1C,–,–,–,–,–
CC(=O)Nc1ccc2nc(-c3cccn3C)[nH]c2c1,–,–,–,35,–
CO[C@H]1CN(C)C(=O)c2cc(NS(C)(=O)=O)ccc2OC[C@@H](C)N(C(=O)c2ccc3c(c2)OCO3)C[C@H]1C,·,–,–,·,·
CC(C)C(=O)NC(=S)Nc1ccc(S(=O)(=O)Nc2ccccc2)cc1,–,–,–,–,137
O=C(NCCCc1ccncc1)C1CCC(=O)N(Cc2ccc(Cl)cc2)C1 (stereo unspecified),–,–,–,72,–
COc1ccc(S(=O)(=O)Nc2cccc3c2O[C@@H](CN(C)S(=O)(=O)c2ccc(C)cc2)[C@H](C)CN([C@H](C)CO)C3=O)cc1,·,–,–,·,–
Cc1ccc(S(=O)(=O)N2CC[C@@H]3[C@H](CO)Nc4ccc(-c5ccccc5F)cc4[C@@H]32)cc1,·,–,90,·,–
CCOc1ccc(Cl)cc1S(=O)(=O)n1cnc2cc(C)c(C)cc21,–,–,–,–,183
C[C@H]1CCCCO[C@@H](CN(C)C(=O)CCCN(C)C)[C@@H](C)CN([C@@H](C)CO)C(=O)c2cc(NC(=O)Cc3ccccc3)ccc2O1,·,–,–,·,–
C[C@@H]1CCCCO[C@@H](CN(C)C(=O)CCCN(C)C)[C@H](C)CN([C@@H](C)CO)C(=O)c2cc(NC(=O)Nc3cccc4ccccc34)ccc2O1,·,–,–,·,–
O=C(C[C@@H]1CC[C@H](NC(=O)c2cccc(F)c2)[C@H](CO)O1)NCCN1CCCC1,·,–,–,·,–
SMILES,CAL PDZ FP-1,PglD DTNB,Cneo AK release,CAL PDZ FP-2,miR-122 sensor
CC(=O)N1c2ccc(S(=O)(=O)N3CCC(C(=O)NC4CCCCC4)CC3)cc2CC1C (stereo unspecified),–,–,–,64,–
COc1ccc(S(=O)(=O)Nc2ccc3c(c2)CC(=O)N([C@@H](C)CO)C[C@H](C)[C@H](CN(C)S(=O)(=O)c2ccc(F)cc2)O3)cc1,·,–,–,·,–
CCOC(=O)CSc1nnc(-c2ccc(S(=O)(=O)N3CCOCC3)cc2)n1-c1ccccc1,–,·,·,–,–
C[C@H](CO)N1C[C@H](C)[C@@H](CN(C)Cc2ccccn2)Oc2ncc(Br)cc2C1=O,·,–,–,·,–
O=C(C[N+]1(CC#Cc2ccccc2)CCOCC1)c1ccccc1,–,·,·,49,·
C/C(=C\C(=O)O)C12CC3CC(CC(C3)C1)C2,·,–,–,31,–
O=C(C[C@@H]1C[C@H]2c3cc(NS(=O)(=O)c4ccc(F)cc4)ccc3O[C@H]2[C@H](CO)O1)NCc1ccc(-c2ccccc2)cc1,·,–,–,·,111[16.7 µM]
CC(Sc1nnc(N)s1)C(=O)Nc1ccc2c(c1)OCO2 (stereo unspecified),–,–,–,–,·
C[C@@H]1CN([C@H](C)CO)S(=O)(=O)c2ccc(C3=CCCCC3)cc2O[C@@H]1CN(C)C(=O)c1ccc(F)cc1,·,–,–,·,–
O=C(C1CC1)N1[C@@H](CO)[C@@H]2c3ccccc3N(S(=O)(=O)c3ccccc3)C[C@@H]21,·,–,–,·,–
C[C@H](O)C#Cc1ccc([C@@H]2[C@@H](CO)N3CCCCN(CC4CC4)C[C@H]23)cc1,·,–,–,·,–
CNC(=O)C[C@@H]1CC[C@H]2[C@@H](COC[C@H](O)CN2C(=O)Nc2ccc3c(c2)OCO3)O1,·,–,89,·,–
CN1C(=O)c2cc(NC(=O)NC3CCCC3)ccc2OC[C@@H]2O[C@H](CC(=O)O)CC[C@@H]21,·,–,–,·,–
Cc1cccc(Cn2c(=O)n(Cc3ccco3)c(=O)c3ccccc32)c1,–,–,–,·,–
COc1ccccc1NC(=O)COc1ccc(/C=N/NS(=O)(=O)c2ccc(C)cc2)cc1,–,–,–,–,–
C[C@@H]1CN([C@H](C)CO)C(=O)c2cc(C#CC(C)(C)O)cnc2O[C@@H]1CN(C)Cc1cncnc1,·,–,85,·,–
COc1ccccc1CC(NC(C)=O)C(=O)NC1CCN(C(=O)c2ccc([N+](=O)[O-])cc2)CC1 (stereo unspecified),–,·,·,–,·
CCCNC(=O)C[C@@H]1CC[C@H]2[C@H](COc3ccc(NC(=O)COC)cc3C(=O)N2C)O1,·,–,–,·,–
O=C(NCc1ccccc1)c1ccc2ccccc2n1,–,·,·,·,–
O=c1nccc(Nc2ccccc2)[nH]1,–,–,–,63,·
Cn1c(=O)n(C)c2cc(NC(=O)c3ccccc3NS(C)(=O)=O)ccc21,–,–,–,80,–

# Bioassay records: PubChem BioAssay, Broad Institute
